Results from different studies.
Compare with care: the assays were run in different laboratories.
FGFR3: Fibroblast growth factor receptor 3 (FGFR3, Homo sapiens, UniProt P22607)

SMILES	target	test	setting	quantity	value
C#Cc1n[nH]c2c(-c3cn(C(C)c4ccccn4)c(=O)[nH]c3=O)cc(F)cc12 (stereo not drawn)	FGFR3	enzyme activity, inhibitor	1 µM	inhibition	9.3%
COc1cc(Nc2ncc(F)c(Nc3ccc4c(n3)NC(=O)C(C)(C)O4)n2)cc(OC)c1OC	FGFR3	binding, competition with immobilised ligand	10 µM	inhibition	99%
O=c1[nH]c2ccccc2n1C1CCN(Cc2ccc(-c3[nH]c4cc5ncnc5cc4nc3-c3ccccc3)cc2)CC1	FGFR3	cell-free assay	0.5 µM	remaining signal	101%
Nc1ncc(-c2nc(N3CCOCC3)nc(N3CCOCC3)n2)c(C(F)F)n1	FGFR3	cell-free assay, competition with immobilised ligand	10 µM	remaining binding	88%
Cc1nn(C)cc1-c1nc2c(N3CCN(Cc4ccc(Cl)cc4)CC3)c(Cl)cnc2[nH]1	Fibroblast growth factor receptor 3 (FGFR3, Homo sapiens, UniProt P22607, G697C)	binding, competition with immobilised ligand	1 µM	remaining binding	69%
Cn1cncc1[C@@](O)(COc1ccc(C#N)cc1-c1ccc(OC(F)(F)F)cc1)c1ccc(C#N)cc1	FGFR3	cell-free assay, competition with immobilised ligand	1 µM	remaining binding	100%
COc1ncccc1-c1cnn2ccc(N3CCN(C(=O)OC(C)C)CC3)nc12	FGFR3	binding, competition with immobilised ligand	1 µM	remaining binding	86%
CC(C)(C)c1cc(C=C(C#N)C#N)cc(Br)c1O	FGFR3	enzyme activity, inhibitor	0.5 µM	remaining activity	92.8%
Cn1cc(-c2cc(F)cc(N3CCn4c(cc5c4CCCC5)C3=O)c2CO)cc(Nc2ccc(N3CCN(C4COC4)CC3)cn2)c1=O	FGFR3	enzyme activity, inhibitor	0.1 µM	inhibition	19%
